Source: ChEMBL document CHEMBL1221393, “Effects of structure on inhibitory activity in a series of mechanism-based inhibitors of human neutrophil elastase” (Bioorg Med Chem, 2010)
Activity calls are given as the source filed them. The calls are words filed in the database; no cut-off is given here.

How the values were obtained:
[1] = biological target: T1, Myeloblastin (Homo sapiens) (UniProt P24158); experiment: Inhibition of human neutrophil proteinase 3 assessed as residual activity at 8.62
T1 sequence (whole entry): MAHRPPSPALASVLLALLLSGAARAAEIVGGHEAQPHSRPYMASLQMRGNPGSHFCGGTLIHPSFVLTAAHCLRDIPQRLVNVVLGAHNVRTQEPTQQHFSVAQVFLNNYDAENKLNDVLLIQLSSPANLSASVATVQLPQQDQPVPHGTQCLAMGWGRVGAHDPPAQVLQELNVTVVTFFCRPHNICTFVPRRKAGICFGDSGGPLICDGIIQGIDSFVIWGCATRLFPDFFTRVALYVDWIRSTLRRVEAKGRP
How it was run: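 Human proteinase 3 (final 34.5 nM) was added with DTNB to 0.1 M HEPES/0.5 M NaCl, pH 7.25, containing inhibitor (final 8.62 μM, from DMSO) and Boc-Ala-Ala-NVa-SBzl. Absorbance at 410 nm was followed for 2 min against a DMSO-only hydrolysis control. % remaining activity = (v/vo)×100, mean of duplicate or triplicate runs.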

[2] = biological target: T2, Neutrophil elastase (Homo sapiens) (UniProt P08246); experiment: Ratio of Kinact to Ki for human neutrophil elastase
T2 sequence (whole entry): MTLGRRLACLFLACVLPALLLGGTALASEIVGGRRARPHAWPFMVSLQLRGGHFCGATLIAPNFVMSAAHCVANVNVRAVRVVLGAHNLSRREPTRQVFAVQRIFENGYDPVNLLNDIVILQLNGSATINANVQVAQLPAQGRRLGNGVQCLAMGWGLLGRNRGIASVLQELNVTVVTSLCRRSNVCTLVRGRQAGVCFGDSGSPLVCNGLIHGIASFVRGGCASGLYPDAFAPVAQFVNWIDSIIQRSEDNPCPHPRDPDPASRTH
How it was run: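 Progress-curve method: 10 nM HNE, MeOSuc-AAPV p-nitroanilide (105 μM) and inhibitor at several inhibitor-to-enzyme ratios in 0.1 M HEPES/0.5 M NaCl, pH 7.25, 2.5% DMSO. p-Nitroaniline release was monitored continuously at 410 nm. kobs came from nonlinear fitting of absorbance versus time; kinact/KI = kobs/[I], corrected for substrate concentration. Determined in duplicate.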

[3] = biological target: T2, Neutrophil elastase (Homo sapiens); experiment: Inhibition of human neutrophil elastase at 7 uM; conditions: TDE = time-dependent effect
How it was run: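 HNE (700 nM) incubated with inhibitor (7 μM) in 0.1 M HEPES/0.5 M NaCl, pH 7.25, 1% DMSO, in a constant-temperature bath. Aliquots were taken at intervals and added to MeOSuc-Ala-Ala-Pro-Val p-nitroanilide. Residual activity was read as absorbance at 410 nm over 60 s and expressed as percent remaining activity versus time.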

Row | percent remaining activity [1] | Ratio [2] | inhibition [3] | SMILES
1 | inactive | 419000 | – | CC(=O)Oc1ccccc1C(=O)OCN1C(=O)[C@H](CC(C)C)N(C)S1(=O)=O
2 | inactive | 501000 | – | CC(C)C[C@H]1C(=O)N(COC(=O)C(C)c2ccc(Oc3ccccc3)cc2)S(=O)(=O)N1C (some centres undefined)
3 | inactive | 1770 | – | CC(C)C[C@H]1C(=O)N(COC(=O)C(C)c2ccc(Oc3ccccc3)cc2)S(=O)(=O)N1Cc1ccccc1 (some centres undefined)
4 | inactive | 3200 | – | CC(C)C[C@H]1C(=O)N(COC(=O)CCc2ccccc2)S(=O)(=O)N1Cc1ccccc1
5 | inactive | 981000 | tde | CC(C)C[C@H]1C(=O)N(COC(=O)Cc2ccccc2Nc2c(Cl)cccc2Cl)S(=O)(=O)N1C
6 | inactive | 296000 | – | CC(C)C[C@H]1C(=O)N(COC(=O)CCc2ccccc2)S(=O)(=O)N1C
7 | inactive | 540000 | – | CC(C)C[C@H]1C(=O)N(COC(=O)C(C)c2ccc(C(=O)c3ccccc3)cc2)S(=O)(=O)N1C (some centres undefined)
8 | inactive | 31000 | – | CC(C)C[C@H]1C(=O)N(COC(=O)C(C)c2ccc(C(=O)c3ccccc3)cc2)S(=O)(=O)N1Cc1ccccc1 (some centres undefined)
9 | inactive | 1330 | tde | CC(C)C[C@H]1C(=O)N(COC(=O)Cc2ccccc2Nc2c(Cl)cccc2Cl)S(=O)(=O)N1Cc1ccccc1
10 | inactive | 201000 | – | CC(C)Cc1ccc(C(C)C(=O)OCN2C(=O)[C@H](CC(C)C)N(C)S2(=O)=O)cc1 (some centres undefined)
11 | inactive | 357000 | – | CC(C)C[C@H]1C(=O)N(COC(=O)Cc2ccccc2)S(=O)(=O)N1C
12 | inactive | 1580 | – | CC(C)Cc1ccc(C(C)C(=O)OCN2C(=O)[C@H](CC(C)C)N(Cc3ccccc3)S2(=O)=O)cc1 (some centres undefined)
13 | inactive | 63800 | – | CC(C)C[C@H]1C(=O)N(COC(=O)Cc2ccccc2)S(=O)(=O)N1Cc1ccccc1
14 | inactive | 1.09e+06 | – | CC(C)C[C@H]1C(=O)N(COC(=O)c2ccccc2O)S(=O)(=O)N1Cc1ccccc1
15 | inactive | 1.06e+06 | – | CC(=O)Oc1ccccc1C(=O)OCN1C(=O)[C@H](CC(C)C)N(Cc2ccccc2)S1(=O)=O
16 | inactive | 336000 | – | CC(C)C[C@H]1C(=O)N(COC(=O)c2ccccc2O)S(=O)(=O)N1C
